Beta apoptosis – beta cell apoptosis inhibition; protection from apoptosis, % (test concentration not listed); hit rate 0.8% among 300,000; INS-1E cytokine-induced death, ATP luminescence, 48 h; percent of positive-control rescue, neutral wells zero;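 active = Every replicate reaches about 75%, or at least half do and their mean reaches it too, limit read from the data; inconclusive = At least half of replicates reach the limit but their mean does not; inactive = Under half of replicates reach the limit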;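 note: 0% = cytokine-treated negative control wells and 100% = positive control rescue; higher means more ATP so stronger rescue from cytokine killing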
KLF5 inhibitor – kruppel-like factor 5 inhibition. hit rate 0.23% among 290,000. DLD-1 KLF5 promoter-luciferase reporter, luminescence. inhibition, % at 5 µM;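 active = inhibition above a per-plate limit of that plate's mean compound inhibition plus 3 SD, cut at about 60% in these data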;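 note: 0% = DMSO wells and 100% = LY294002 at 200 µM; higher means less KLF5 promoter-driven luciferase light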
HIF activator – HIF pathway transcriptional activation; hit rate 0.32% among 300,000; activation, % at 7.5 µM (by protocol); U2OS HRE-luciferase reporter, luminescence; normalized: DMSO 0%, desferrioxamine 100%; AID 1910;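 active = mean activation of at least 10% of the iron chelator positive control signal, with at least half of replicates also reaching 10%; inconclusive = mean and replicate majority disagree about reaching 10%; inactive = mean and most replicates under 10%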
Bfl-1 A1 inh – inhibitors of the anti-apoptotic protein A1, read as caspase activation; MEF A1-2A-BIM cells, Caspase-Glo 3/7 luminescence, 3 h; percent of clofoctol response, vehicle zero; caspase activation, % (test concentration not listed); hit rate 0.066% among 330,000; AID 2462;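 active = over half of replicate activation scores above 10%, or exactly half above 10 with the replicate mean above 10; inconclusive = replicate mean below 10 yet half the replicates above 10; inactive = over half of replicates below 10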
T cruzi repl – T. cruzi replication inhibition | inhibition, % (no concentration beside the values) | AID 1885 | hit rate 1.4% among 300,000 | T. cruzi beta-gal in NIH3T3, luminescence, 90 h;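 active = mean inhibition across valid replicates above about 55%, limit read from the data; inconclusive = mean below that limit but half or more replicates reach it; inactive = mean below it, under half of replicates reach it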;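 note: signal also drops with host cell toxicity which is not excluded here; 0% = plate median of DMSO wells and 100% = zero luminescence signal; higher percent means less beta-gal luminescence so fewer parasites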
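Assay system: NIH/3T3 host cells with β-galactosidase reporter T. cruzi; input: 5,000 host fibroblasts per well; compound: single 50 nL compound addition per well in DMSO; timing: ≥90 h infection period, 3 h prior cell attachment; measured by: GalScreen β-gal luminescence, detergent lysis, 60 min; evaluation: percent inhibition of parasite-derived β-gal signal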
Active calls of the source: *. Most compounds without a hit are left out; they make up all but 2.3% or so of the library.

What do the screens show for `O=C(c1cc(-c2cccc(Cl)c2)nc2ccccc12)N1CCN(c2ccccn2)CC1`?
Beta apoptosis: 96.5*; KLF5 inhibitor: -15.1; HIF activator: 0.0; Bfl-1 A1 inh: 0.0; T cruzi repl: 24.0

Results for COCCn1c(-c2ccc(OC)cc2)cnc1SCC(=O)Nc1ccc(OC)cc1OC ?
Beta apoptosis: 5.3; KLF5 inhibitor: 0.3; HIF activator: 21.5*; Bfl-1 A1 inh: -0.1; T cruzi repl: 1.2

What do the screens show for `CCc1ccc(C(=O)NNC(=O)C2CC(=O)N(Cc3ccccc3)C2)cc1` (centres undefined)?
Beta apoptosis: -5.2; HIF activator: 0.3; Bfl-1 A1 inh: -0.9; T cruzi repl: -17.9

Results for O=C1/C(=C/c2cccnc2)SC(=NCc2ccccc2)N1Cc1ccccc1 ?
Beta apoptosis: -5.4; KLF5 inhibitor: -21.4; HIF activator: -0.1; Bfl-1 A1 inh: -0.4; T cruzi repl: 62.8*

Results for COc1ccc(NC(=O)c2cc(-c3ccncc3)nc3ccccc23)c(OC)c1 ?
Beta apoptosis: 12.5; Bfl-1 A1 inh: -5.3

Results for CN(C)CCOCCOc1ccc(Cl)cc1Br ?
Beta apoptosis: -6.1; KLF5 inhibitor: -29.2; HIF activator: 0.0; Bfl-1 A1 inh: -0.5; T cruzi repl: 64.3*

Results for Fc1ccc(C2c3cccn3CCN2C(=S)Nc2cccc(Br)c2)cc1 (centres undefined) ?
Beta apoptosis: -10.4; KLF5 inhibitor: -13.7; HIF activator: -0.4; Bfl-1 A1 inh: 1.4; T cruzi repl: -35.9

What do the screens show for `COc1ccc(NS(=O)(=O)c2cccc(NC(=O)c3cnccn3)c2)cc1Br`?
KLF5 inhibitor: -50.1; HIF activator: -0.1; Bfl-1 A1 inh: 0.0; T cruzi repl: 68.2*

What do the screens show for `C=CCOc1c(Cl)cc(CNCCCN2CCOCC2)cc1OC`?
Beta apoptosis: -1.1; KLF5 inhibitor: -20.7; HIF activator: 0.8; Bfl-1 A1 inh: 0.0; T cruzi repl: 55.9*

What do the screens show for `O=Cc1cccc2ccc3cccc(C(=O)O)c3c12`?
Beta apoptosis: -2.8; HIF activator: 0.0; Bfl-1 A1 inh: -0.3; T cruzi repl: -9.4

Results for CCN1CCCc2cc(CN(CCN3CCOCC3)C(=S)Nc3ccccc3OC)ccc21 ?
Beta apoptosis: -0.8; KLF5 inhibitor: -5.6; HIF activator: -0.5; Bfl-1 A1 inh: 1.4; T cruzi repl: 57.3*

Results for O=C(c1ccc(OC2CCN(CCO)CC2)cc1)N1CCCC1 ?
KLF5 inhibitor: -16.9; HIF activator: -0.3; Bfl-1 A1 inh: 0.1; T cruzi repl: -4.5

Results for Cc1cc(C)nc(N/N=C/c2cc(Br)ccc2O)n1 ?
Beta apoptosis: 88.0*; KLF5 inhibitor: -8.1; HIF activator: 34.4*; Bfl-1 A1 inh: 0.4; T cruzi repl: 10.8

What do the screens show for `CCCCN(CCCC)S(=O)(=O)c1ccc(NC(=O)c2cccs2)cc1`?
Beta apoptosis: 15.4; KLF5 inhibitor: -67.9; HIF activator: 0.1; Bfl-1 A1 inh: -0.3; T cruzi repl: 56.1*

What do the screens show for `O=C(NNC(=O)c1cc(Cl)ccc1[N+](=O)[O-])c1csc(N2CCOCC2)n1`?
Beta apoptosis: 1.2; HIF activator: -0.4; Bfl-1 A1 inh: 0.2; T cruzi repl: -6.5

What do the screens show for `O=[N+]([O-])C(/C=C(\Cl)[N+](=O)[O-])=C(N1CCCCC1)N1CCCCC1`?
Beta apoptosis: 3.4; KLF5 inhibitor: 10.5; HIF activator: -0.1; Bfl-1 A1 inh: 0.4; T cruzi repl: 60.7*

What do the screens show for `CC1CCc2sc(C(=O)NC3CCN(Cc4ccccc4)CC3)cc2C1` (centres undefined)?
Beta apoptosis: 1.2; Bfl-1 A1 inh: 0.4

How did COc1ccc(N=C2S/C(=C\c3ccc(OCC(=O)O)cc3)C(=O)N2CCc2c[nH]c3ccccc23)cc1 do in these assays?
KLF5 inhibitor: -35.8; HIF activator: 0.1; T cruzi repl: -0.2

Results for CCS(=O)(=O)N1Cc2ccccc2CC1C(=O)N(C)CC(=O)Nc1ccc(F)c(F)c1F (centres undefined) ?
Beta apoptosis: 0.5; HIF activator: 0.1; Bfl-1 A1 inh: -2.1; T cruzi repl: -2.0

Results for CCOc1cc(CNc2ccccc2)cc(Br)c1OCC(=O)NC(C)(C)C ?
Beta apoptosis: 19.1; KLF5 inhibitor: -14.3; HIF activator: 0.3; Bfl-1 A1 inh: -0.2; T cruzi repl: 11.3

How did CC1(C)CC(=O)C=C(c2ccc(F)nc2)C1 do in these assays?
Beta apoptosis: 0.0; Bfl-1 A1 inh: 0.7

What do the screens show for `CCc1ccccc1Nc1ncnc2ccccc12`?
KLF5 inhibitor: -39.0; HIF activator: 0.0; Bfl-1 A1 inh: -0.5; T cruzi repl: 22.2

Results for CCCCCCCCn1c(=O)c(C(=O)OC)c(N)c2ccccc21 ?
Beta apoptosis: 116.7*; KLF5 inhibitor: -21.3; HIF activator: -0.6; Bfl-1 A1 inh: 0.5; T cruzi repl: 13.6

How did COc1ccc(COC(=O)c2sc3nc4n(c(=O)c3c2C)CCC4)cc1 do in these assays?
Beta apoptosis: -3.3; HIF activator: 0.2; Bfl-1 A1 inh: -0.1; T cruzi repl: -8.1

How did CC(C)NC(=O)c1cnc(N2CCN(c3ccccn3)CC2)c2ccccc12 do in these assays?
Beta apoptosis: 0.5; KLF5 inhibitor: -2.3; HIF activator: -0.2; Bfl-1 A1 inh: -0.2; T cruzi repl: 18.0

Results for CCOc1ccccc1C(=O)N[C@H](C(=O)Nc1nc2c(s1)CCCC2)C(C)C ?
Beta apoptosis: -0.7; KLF5 inhibitor: -19.1; HIF activator: 0.9; Bfl-1 A1 inh: 0.3; T cruzi repl: 68.5*

Results for CCOc1ccccc1N(C)C(=O)c1cc2c(=O)n(CC)c3ccccc3c2s1 ?
Beta apoptosis: 14.9; KLF5 inhibitor: -13.2; HIF activator: -1.0; Bfl-1 A1 inh: 0.3; T cruzi repl: 61.6*

How did CCCC(=O)Nc1nc2ccc(OC)cc2s1 do in these assays?
Beta apoptosis: -2.7; KLF5 inhibitor: -69.4; HIF activator: 4.0; Bfl-1 A1 inh: -2.6; T cruzi repl: 5.1

What do the screens show for `O=C(CN(c1ccc(Cl)cc1)S(=O)(=O)c1ccc(Cl)c([N+](=O)[O-])c1)NCCc1ccccc1`?
Beta apoptosis: 11.0; KLF5 inhibitor: -6.6; HIF activator: 0.0; Bfl-1 A1 inh: 0.1; T cruzi repl: 74.5*

What do the screens show for `COc1ccc(C(=O)CCNc2ccc(F)cc2)cc1`?
Beta apoptosis: 5.2; KLF5 inhibitor: -45.1; HIF activator: 14.2*; Bfl-1 A1 inh: 0.0; T cruzi repl: 4.7

How did C[C@H]1CN([C@@H](C)CO)C(=O)c2cc(NC(=O)C3CCCCC3)ccc2O[C@H]1CN(C)S(=O)(=O)c1ccccc1 do in these assays?
Beta apoptosis: -3.2; Bfl-1 A1 inh: 0.2

Results for CC1CN(S(=O)(=O)c2ccc(C(=O)Nc3nc(-c4cc5ccccc5o4)cs3)cc2)CC(C)O1 (centres undefined) ?
Beta apoptosis: 54.5; KLF5 inhibitor: -20.0; HIF activator: -0.2; Bfl-1 A1 inh: 0.8; T cruzi repl: -8.6

How did OC(COC(c1ccc(F)cc1)c1ccc(F)cc1)CN1CCc2ccccc2C1 (centres undefined) do in these assays?
Beta apoptosis: 102.1*; KLF5 inhibitor: -13.6; HIF activator: -0.2; Bfl-1 A1 inh: 1.1; T cruzi repl: 16.3

Source: PubChem (several laboratories)
